Test results as given in ChEMBL document CHEMBL1250436, “Evaluation of N-substitution in 6,7-benzomorphan compounds” (Bioorg Med Chem, 2010).

Experiments:
Mu-type opioid receptor [1] = biological target: Mu-type opioid receptor (Rattus norvegicus, UniProt P33535); test: Displacement of [3H]DAMGO from Sprague-Dawley rat mu opioid receptor by liquid scintillation counting
[2] = biological target: Delta-type opioid receptor (Rattus norvegicus, UniProt P33533); test: Displacement of [3H]DPDPE from Sprague-Dawley rat delta opioid receptor by liquid scintillation counting
Chain of Delta-type opioid receptor (Rattus norvegicus, UniProt P33533) (P33533 whole entry): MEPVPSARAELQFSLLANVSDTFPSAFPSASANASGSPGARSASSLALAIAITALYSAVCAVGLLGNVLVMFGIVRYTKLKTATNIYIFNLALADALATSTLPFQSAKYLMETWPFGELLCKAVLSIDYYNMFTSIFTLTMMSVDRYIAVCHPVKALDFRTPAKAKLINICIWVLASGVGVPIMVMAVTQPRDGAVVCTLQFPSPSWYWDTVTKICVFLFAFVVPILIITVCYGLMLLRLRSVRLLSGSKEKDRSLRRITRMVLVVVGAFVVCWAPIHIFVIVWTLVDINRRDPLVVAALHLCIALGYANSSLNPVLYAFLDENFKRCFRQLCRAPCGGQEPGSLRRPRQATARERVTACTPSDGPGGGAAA

[3] = biological target: Kappa-type opioid receptor (Cavia porcellus, UniProt P41144); test: Displacement of [3H]U69593 from […] kappa opioid receptor in guinea pig cerebella by liquid scintillation counting
Chain of Kappa-type opioid receptor (P41144 whole entry): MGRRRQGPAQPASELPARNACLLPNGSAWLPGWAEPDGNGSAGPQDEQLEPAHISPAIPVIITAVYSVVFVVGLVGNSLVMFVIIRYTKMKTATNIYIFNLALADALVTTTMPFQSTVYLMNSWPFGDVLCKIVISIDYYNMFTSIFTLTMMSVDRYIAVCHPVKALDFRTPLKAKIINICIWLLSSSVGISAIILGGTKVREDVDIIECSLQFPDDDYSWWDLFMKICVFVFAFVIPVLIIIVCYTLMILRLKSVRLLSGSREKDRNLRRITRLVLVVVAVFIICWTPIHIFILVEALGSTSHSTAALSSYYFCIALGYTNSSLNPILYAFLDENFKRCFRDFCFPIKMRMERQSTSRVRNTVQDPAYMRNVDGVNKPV

[4] = Selectivity ratio of Ki for kappa opioid receptor in guinea pig cerebella to Ki for mu opioid receptor in Sprague-Dawley rat brain
Rattus norvegicus [5] = organism: Rattus norvegicus; test: Selectivity ratio of Ki for delta opioid receptor in Sprague-Dawley rat brain to Ki for mu opioid receptor in Sprague-Dawley rat brain
Mu-type opioid receptor [6] = biological target: T1, Mu-type opioid receptor (Homo sapiens, UniProt P35372); test: Agonist activity at mu opioid expressed in HEK293 cells assessed as inhibition of forskolin-stimulated cAMP accumulation; format: functional, cell-based
T1 sequence (P35372 whole entry): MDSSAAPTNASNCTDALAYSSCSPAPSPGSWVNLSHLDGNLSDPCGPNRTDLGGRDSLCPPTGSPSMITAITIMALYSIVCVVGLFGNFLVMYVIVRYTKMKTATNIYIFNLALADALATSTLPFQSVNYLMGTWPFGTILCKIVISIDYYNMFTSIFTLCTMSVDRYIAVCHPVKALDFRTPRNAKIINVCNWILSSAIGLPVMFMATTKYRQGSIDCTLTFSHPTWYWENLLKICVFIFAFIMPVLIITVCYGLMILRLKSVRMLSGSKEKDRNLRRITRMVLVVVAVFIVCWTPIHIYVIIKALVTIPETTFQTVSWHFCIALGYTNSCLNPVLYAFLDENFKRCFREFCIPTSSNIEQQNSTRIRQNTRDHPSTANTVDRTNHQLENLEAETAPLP

[7] = biological target: T2, Delta-type opioid receptor (Homo sapiens, UniProt P41143); test: Agonist activity at delta opioid expressed in HEK293 cells assessed as inhibition of forskolin-stimulated cAMP accumulation; format: functional, cell-based
T2 sequence (P41143 whole entry): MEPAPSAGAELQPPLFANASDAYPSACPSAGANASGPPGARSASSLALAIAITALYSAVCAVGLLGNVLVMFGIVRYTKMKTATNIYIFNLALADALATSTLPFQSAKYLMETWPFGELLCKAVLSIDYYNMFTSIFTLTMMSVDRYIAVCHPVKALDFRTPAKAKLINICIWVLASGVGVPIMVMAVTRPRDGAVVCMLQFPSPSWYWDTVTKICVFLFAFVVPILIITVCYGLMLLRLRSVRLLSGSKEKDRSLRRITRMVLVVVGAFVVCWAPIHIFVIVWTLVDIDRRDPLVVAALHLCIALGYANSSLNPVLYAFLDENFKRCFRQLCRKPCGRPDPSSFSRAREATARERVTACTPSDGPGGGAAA

Mu-type opioid receptor [8] = biological target: T1, Mu-type opioid receptor; test: Agonist activity at mu opioid expressed in HEK293 cells assessed as inhibition of forskolin-stimulated cAMP accumulation at 1 pM to 10 uM relative to control; format: functional, cell-based
[9] = biological target: T2, Delta-type opioid receptor; test: Agonist activity at delta opioid expressed in HEK293 cells assessed as inhibition of forskolin-stimulated cAMP accumulation at 1 pM to 10 uM relative to control; format: functional, cell-based
Rattus norvegicus [10] = test: Antinociceptive activity in sc dosed Sprague-Dawley rat assessed as thermal-stimulus-induced tail flick latency after 100 mins; format: functional
Outline: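 Male Sprague–Dawley rats (180–200 g) habituated the day before. Radiant-heat IR on lower third of tail. Basal latency 3–4 s, mean of three readings 5 min apart. Cut-off 10 s. Compound given sc, and latencies read at 20, 40, 60, 80 and 100 min. Blinded. ED50 from linear regression of dose–effect, with 95% confidence limits.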

Chain of Mu-type opioid receptor (Rattus norvegicus, UniProt P33535) (P33535 whole entry): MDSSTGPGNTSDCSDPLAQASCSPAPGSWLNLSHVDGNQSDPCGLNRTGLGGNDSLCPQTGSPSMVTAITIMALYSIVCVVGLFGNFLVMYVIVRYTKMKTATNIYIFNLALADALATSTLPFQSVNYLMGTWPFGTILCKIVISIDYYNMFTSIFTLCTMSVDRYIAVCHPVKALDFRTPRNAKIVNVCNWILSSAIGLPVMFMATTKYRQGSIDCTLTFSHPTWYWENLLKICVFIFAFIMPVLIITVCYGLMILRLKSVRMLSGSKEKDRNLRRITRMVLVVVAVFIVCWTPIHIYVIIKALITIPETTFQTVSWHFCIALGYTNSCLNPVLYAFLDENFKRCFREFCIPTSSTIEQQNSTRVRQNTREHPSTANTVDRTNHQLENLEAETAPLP

SMILES	Ki (Mu-type opioid receptor [1]) [nM]	Ki [2] [nM]	Ki [3] [nM]	Ratio Ki [4]	Ratio Ki (Rattus norvegicus [5])	IC50 (Mu-type opioid receptor [6]) [nM]	IC50 [7] [nM]	Imax (Mu-type opioid receptor [8]) [%]	Imax [9] [%]	ED50 (Rattus norvegicus [10]) [mg/kg]
CCN(C(=O)CCN1C[C@H](C)[C@@]2(C)C[C@H]1Cc1ccc(O)cc12)c1ccccc1	136	> 5000	70	0.51	> 36.7	–	–	–	–	–
C[C@H]1CN(CCC(=O)NC2CCCCC2)[C@@H]2Cc3ccc(O)cc3[C@]1(C)C2	56	> 5000	501	8.9	> 89.2	–	–	–	–	–
C[C@H]1CN(CC(=O)NC2CCCCC2)[C@@H]2Cc3ccc(O)cc3[C@]1(C)C2	2930	> 5000	612	0.2	> 1.7	–	–	–	–	–
C[C@H]1CN(CCC(=O)NCC2CCCCC2)[C@@H]2Cc3ccc(O)cc3[C@]1(C)C2	107	> 5000	134	1.2	> 46.7	–	–	–	–	–
C[C@H]1CN(CCC(=O)N(C)c2ccccc2)[C@@H]2Cc3ccc(O)cc3[C@]1(C)C2	65	> 5000	261	4	> 76.9	–	–	–	–	–
C[C@H]1CN(CCC(=O)Nc2ccccc2)[C@@H]2Cc3ccc(O)cc3[C@]1(C)C2	0.83	29.1	110	132	33.8	4.8	12	73	83	2.03
CCN(C(=O)CN1C[C@H](C)[C@@]2(C)C[C@H]1Cc1ccc(O)cc12)c1ccccc1	1120	> 5000	335	0.29	> 4.4	–	–	–	–	–
C[C@@H](NC(=O)[C@@H](N)Cc1ccc(O)cc1)C(=O)NCC(=O)N(C)[C@@H](Cc1ccccc1)C(=O)NCCO [DAMGO]	–	2670	> 5000	–	–	–	–	–	–	–
C[C@H]1CN(CCC(=O)NCc2ccccc2)[C@@H]2Cc3ccc(O)cc3[C@]1(C)C2	105	> 5000	237	2.2	> 47.6	–	–	–	–	–
C[C@H]1CN(CC(=O)Nc2ccccc2)[C@@H]2Cc3ccc(O)cc3[C@]1(C)C2	722	> 5000	> 5000	> 6.9	> 6.9	–	–	–	–	–
C[C@H]1CN(CC(=O)N(C)c2ccccc2)[C@@H]2Cc3ccc(O)cc3[C@]1(C)C2	1370	> 5000	339	0.24	> 3.6	–	–	–	–	–
CN1CC[C@]23c4c5ccc(O)c4O[C@H]2[C@@H](O)C=C[C@H]3[C@H]1C5 [MORPHINE]	–	–	–	–	–	–	–	–	–	2.7
C[C@H]1CN(CCC(=O)NC(C)(C)C)[C@@H]2Cc3ccc(O)cc3[C@]1(C)C2	372	> 5000	422	1.1	> 13.4	–	–	–	–	–
